Results: ChEMBL document CHEMBL1124816, “Effect of structure on potency and selectivity in 2,6-disubstituted 4-(2-arylethenyl)phenol lipoxygenase inhibitors” (J Med Chem, 1990)

Legend:
[1] = (§1) Inhibition of human platelet Prostaglandin G/H synthase at the concentration of 10 uM
Outline: (§2)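 CO activity measured in human platelets. Percent inhibition at a single test concentration is compared with untreated control, with significance by ANOVA and Tukey's multiple comparisons test (p < 0.05).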

[2] = molecular target: T1, Polyunsaturated fatty acid 5-lipoxygenase (Homo sapiens) (UniProt P09917); test: (§3) Inhibition of human neutrophil 5-lipoxygenase at the concentration of 1 uM; type: functional
T1 sequence (whole entry): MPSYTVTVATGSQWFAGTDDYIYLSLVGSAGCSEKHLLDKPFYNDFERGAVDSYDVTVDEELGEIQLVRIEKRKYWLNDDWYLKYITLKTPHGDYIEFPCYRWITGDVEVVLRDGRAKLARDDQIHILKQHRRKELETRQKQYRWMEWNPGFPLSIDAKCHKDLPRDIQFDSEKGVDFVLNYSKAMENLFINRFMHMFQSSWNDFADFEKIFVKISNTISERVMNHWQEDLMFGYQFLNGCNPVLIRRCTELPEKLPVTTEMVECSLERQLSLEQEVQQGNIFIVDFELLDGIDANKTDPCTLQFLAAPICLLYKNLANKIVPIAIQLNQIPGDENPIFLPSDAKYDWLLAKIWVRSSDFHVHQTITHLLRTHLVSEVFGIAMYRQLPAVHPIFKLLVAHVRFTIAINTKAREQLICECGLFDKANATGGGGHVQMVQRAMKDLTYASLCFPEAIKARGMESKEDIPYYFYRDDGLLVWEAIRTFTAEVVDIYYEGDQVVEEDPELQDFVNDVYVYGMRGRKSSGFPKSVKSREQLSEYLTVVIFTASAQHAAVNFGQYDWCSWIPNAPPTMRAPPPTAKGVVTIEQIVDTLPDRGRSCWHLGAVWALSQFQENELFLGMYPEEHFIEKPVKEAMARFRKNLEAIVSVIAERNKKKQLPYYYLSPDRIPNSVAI
Outline: (§4)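 5-LO activity measured in human peripheral blood leukocytes. Percent inhibition at a single test concentration is compared with untreated control, with significance by ANOVA and Tukey's multiple comparisons test (p < 0.05).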

Cyclooxygenase [3] = molecular target: T2, Cyclooxygenase (Homo sapiens, UniProt P35354+P23219); test: Inhibition of human platelet Prostaglandin G/H synthase
Cyclooxygenase [4] = molecular target: T2, Cyclooxygenase; test: (§5) Inhibition of human platelet Prostaglandin G/H synthase at the concentration of 1 uM; outline: as §2
[5] = molecular target: T3, Polyunsaturated fatty acid 5-lipoxygenase (Homo sapiens, UniProt P09917); test: Inhibition of human neutrophil 5-lipoxygenase
T3 sequence (P09917 whole entry): T1 sequence (whole entry)

Cavia porcellus [6] = test: Inhibition of antigen-induced leukotriene-mediated bronchoconstriction in conscious guinea pig at the dose of 30mg/Kg, ip; type: functional
Outline: (§6)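 Male Hartley guinea pigs (250–300 g), actively ovalbumin-sensitized, fasted 18 h, anesthetized, pleural pressure transducer fitted. Dosed 60 min before aerosolized ovalbumin challenge with pyrilamine (10 mg/kg ip), indomethacin (10 mg/kg ip) and test agent (ip as 5% Tween 80 suspension). Head-out plethysmography after recovery; Cdyn mean change from baseline over 5–15 min post-challenge vs controls; 5–10 animals per dose; Dunnett's test.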

Cavia porcellus [7] = test: Inhibition of antigen-induced leukotriene-mediated bronchoconstriction in conscious guinea pig at the dose of 30mg/Kg, ip.; type: functional; outline: as §6
Cavia porcellus [8] = organism: Cavia porcellus; test: Inhibition of cell influx (total cells) in guinea pig; type: functional
Outline: (§7)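 Male Hartley guinea pigs (250–300 g), ovalbumin-sensitized, fasted, pretreated 60 min before challenge with pyrilamine (10 mg/kg ip), indomethacin (10 mg/kg ip) and test agent (ip as 5% Tween 80 suspension). Challenged with aerosolized ovalbumin; 4 h later anesthetized and exsanguinated for late-phase inflammatory cell influx counts (total cells, PMN).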

Cavia porcellus [9] = organism: Cavia porcellus; test: Inhibition of cell influx (PMN) in guinea pig; type: functional; outline: as §7
Cavia porcellus [10] = test: Inhibition of antigen-induced leukotriene-mediated bronchoconstriction in conscious guinea pig at the dose of 10mg/Kg, ip; type: functional; outline: as §6
Cavia porcellus [11] = test: Inhibition of antigen-induced ileukotriene-mediated bronchoconstriction in conscious guinea pig at the dose of 300mg/Kg, po.; type: functional
Cavia porcellus [12] = test: Inhibition of antigen-induced leukotriene-mediated bronchoconstriction in conscious guinea pig at the dose of 100mg/Kg, po.; type: functional
Cavia porcellus [13] = test: Inhibition of antigen-induced leukotriene-mediated bronchoconstriction in conscious guinea pigat the dose of 100mg/Kg, ip; type: functional; outline: as §6
Cavia porcellus [14] = test: Inhibition of antigen-induced leukotriene-mediated bronchoconstriction in conscious guinea pig at the dose of 30mg/Kg, po.; type: functional
[15] = molecular target: T1, Polyunsaturated fatty acid 5-lipoxygenase (Homo sapiens); test: as §3; outline: as §4
Cyclooxygenase [16] = molecular target: T2, Cyclooxygenase; test: as §1; type: functional; outline: as §2
Cyclooxygenase [17] = molecular target: T2, Cyclooxygenase; test: as §5; type: functional; outline: as §2
[18] = molecular target: T1, Polyunsaturated fatty acid 5-lipoxygenase (Homo sapiens); test: Inhibition of human neutrophil 5-lipoxygenase at the concentration of 0.1 uM; outline: as §4
[19] = molecular target: T1, Polyunsaturated fatty acid 5-lipoxygenase (Homo sapiens); test: Inhibition of lipoxygenase at the concentration of 1 uM; outline: as §4
[20] = molecular target: T1, Polyunsaturated fatty acid 5-lipoxygenase (Homo sapiens); test: Inhibition of lipoxygenase at the concentration of 0.1 uM; outline: as §4

| SMILES | IC50 (Cyclooxygenase [3]) [µM] | IC50 [5] [µM] | inhibition in vivo at 30 mg/kg (Cavia porcellus [6]) [%] | other results |
| --- | --- | --- | --- | --- |
| Cc1cc(/C=C/c2ccccc2C(=O)O)cc(C)c1O | > 10 | > 1 |  | inhibition [1]: 25%; inhibition [2]: 12%; inhibition (Cyclooxygenase [4]): 16% |
| COc1cc(/C=C/c2cccs2)cc(C)c1O | 3.1 | 0.086 | 41 |  |
| CC(C)(C)c1cc(/C=C/c2cccnc2)cc(C(C)(C)C)c1O |  | 1.7 |  | inhibition in vivo at 300 mg/kg (Cavia porcellus [11]): 7.7%; inhibition in vivo at 100 mg/kg (Cavia porcellus [12]): -2%; inhibition in vivo at 100 mg/kg (Cavia porcellus [13]): 10%; Inhibition (Cavia porcellus [8]): 0%; Inhibition (Cavia porcellus [9]): 0%; inhibition in vivo at 30 mg/kg (Cavia porcellus [14]): -24% |
| CCc1cc(/C=C/c2cccs2)cc(OC)c1O | 1.4 | 0.09 | 51 |  |
| CCCc1cc(/C=C/c2cccs2)cc(OC)c1O | 1.3 | 0.086 | 57 | Inhibition (Cavia porcellus [8]): 77%; Inhibition (Cavia porcellus [9]): 54% |
| CCc1cc(/C=C/c2cccnc2)cc(CC)c1O | < 10 | < 1 |  | inhibition [15]: 86%; inhibition (Cyclooxygenase [16]): 82%; inhibition (Cyclooxygenase [17]): 20%; inhibition [18]: 36% |
| CCCC/C(=C\c1cc(C)c(O)c(C)c1)c1ccc(F)cc1 | 1 | < 1 |  | inhibition [19]: 93%; inhibition [1]: 86%; inhibition [20]: 17%; inhibition (Cyclooxygenase [4]): 52% |

More lines, main results first:

| IC50 (Cyclooxygenase [3]) [µM] | IC50 [5] [µM] | SMILES | inhibition in vivo at 30 mg/kg (Cavia porcellus [6]) [%] | other results |
| --- | --- | --- | --- | --- |
| 1.3 | 0.12 | Cc1cc(/C=C/c2ccc(F)cc2)cc(C)c1O [ENOFELAST] |  | inhibition in vivo at 30 mg/kg (Cavia porcellus [7]): 43% |
| < 10 | 0.045 | Cc1cc(/C=C/c2ccsc2)cc(C)c1O | 26 | inhibition [1]: 96%; inhibition (Cyclooxygenase [4]): 38% |
| 2.5 | 0.13 | Cc1cccc(/C=C/c2cc(C)c(O)c(C)c2)c1 |  | inhibition in vivo at 30 mg/kg (Cavia porcellus [7]): 49% |
| 0.78 | 0.054 | Cc1cc(/C=C/c2cccs2)cc(C)c1O | 70.3 | Inhibition (Cavia porcellus [8]): 78%; Inhibition (Cavia porcellus [9]): 95%; inhibition in vivo at 10 mg/kg (Cavia porcellus [10]): 34.5% |
| 1.5 | 0.091 | COc1ccc(/C=C/c2cc(C)c(O)c(C)c2)cc1 | 28 |  |
| 3.2 | 0.29 | Cc1ccc(/C=C/c2cc(C)c(O)c(C)c2)cc1 |  | inhibition in vivo at 30 mg/kg (Cavia porcellus [7]): 59% |
| < 10 | < 1 | Cc1cc(/C=C/c2ccc3ccccc3c2)cc(C)c1O |  | inhibition [19]: 61%; inhibition [1]: 66%; inhibition [20]: 16%; inhibition (Cyclooxygenase [4]): 37% |
